Format in all cases: cell-based
Test [1] concerns the target T1, Protein cereblon/Bromodomain-containing protein 4 (Homo sapiens) (UniProt O60885+Q96SW2). Nature of the test: PROTAC activity at BRD4/Cereblon in human LS174T cells assessed as BRD4 protein degradation at 500 nM for 2 hrs by Western blot analysis. The essentials: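 LS174t cells exposed 2 h to PROTAC; for washout, medium replaced and cells collected 22 h later. BRD4 by immunoblot (15 µg lysate, 10% SDS-PAGE, anti-BRD4 1:1,000 overnight at 4 °C, GAPDH/β-actin control).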
In general terms: A western blot detects proteins with antibodies after separation by electrophoresis.

Test [2] deals with T1, Protein cereblon/Bromodomain-containing protein 4 (Homo sapiens). Nature of the test: PROTAC activity at BRD4/Cereblon in human LS174T cells assessed as decrease in MYC mRNA level at 100 to 1000 nM for 24 hrs by RT-qPCR analysis. To be noted: dose 100-1000 nM. Put shortly:
(§1)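 Total RNA from 10^6 cells after 24 h treatment, Trizol-extracted and integrity-checked. 0.7 µg reverse transcribed, then SYBR-type qPCR: 95 °C 5 min, 40 cycles of 95 °C 15 s/60 °C 60 s. Melting curves checked. MYC or BRD4 normalised to PPIA and ACTB by ΔΔCq. At least three experiments; means ± SD.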
Background: Real-time PCR tracks product formation cycle by cycle.

Test [3] shares this target. Description: PROTAC activity at BRD4/Cereblon in human LS174T cells assessed as BRD4 protein degradation at 250 to 500 nM pretreated with thalidomide for 4 hrs by Western blot analysis. To be noted: dose 250-500 nM.
Test [4] shares this target. Nature of the test: PROTAC activity at BRD4/Cereblon in human HT-29 cells assessed as decrease in MYC protein expression at 5 to 10 uM for 24 hrs by Western blot analysis. The note with it: dose 5-10 µM. Put shortly: (§2)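 Eight CRC lines exposed 24 h to PROTAC at 5 or 10 µM (stocks 2 mM in DMSO, diluted in PBS or medium). Lysis in RIPA with protease/phosphatase inhibitors and 2.5 mmol/l DTT; 15 µg protein on 10% SDS-PAGE, semi-dry transfer to nitrocellulose. Anti-BRD4 or anti-MYC at 1:1,000 overnight at 4 °C; GAPDH or β-actin loading control; chemiluminescence.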

For test [5] the target is unchanged. Description: PROTAC activity at BRD4/Cereblon in human COLO 320 cells assessed as decrease in MYC protein expression at 5 to 10 uM for 24 hrs by Western blot analysis. The note with it: dose 5-10 µM. The essentials: as §2
The target is the same in test [6]. Description: PROTAC activity at BRD4/Cereblon in human SW480 cells assessed as decrease in BRD4 protein degradation at 5 to 10 uM for 24 hrs by Western blot analysis. To be noted: dose 5-10 µM. Put shortly: as §2
Test [7] has the same target. Nature of the test: PROTAC activity at BRD4/Cereblon in human LS174T cells assessed as BRD4 protein degradation at 100 to 500 nM pretreated with proteasome inhibitor MG132 for 4 hrs by Western blot analysis. The note with it: dose 100-500 nM. Put shortly:
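LS174t cells pre-incubated 4 h with proteasome inhibitor MG132 (10 mM DMSO stock) before PROTAC exposure. BRD4 read by immunoblot: 15 µg lysate, 10% SDS-PAGE, anti-BRD4 1:1,000 overnight at 4 °C, GAPDH/β-actin loading control.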

The target is the same in test [8]. Description: PROTAC activity at BRD4/Cereblon in human SW480 cells assessed as decrease in MYC protein expression at 5 to 10 uM for 24 hrs by Western blot analysis. The note with it: dose 5-10 µM. Put shortly: as §2
For test [9] the target is unchanged. Description: PROTAC activity at BRD4/Cereblon in human LS174T-dbet1 resistant cells assessed as BRD4 protein degradation at 500 to 1000 nM for 24 hrs by Western blot analysis. The note with it: dose 500-1000 nM.
Test [10] has the same target. Nature of the test: PROTAC activity at BRD4/Cereblon in human LS174T cells assessed as decrease in BRD4 protein degradation at 5 to 10 uM for 24 hrs by Western blot analysis. To be noted: dose 5-10 µM. Put shortly:
as §2

The target is the same in test [11]. Nature of the test: PROTAC activity at BRD4/Cereblon in human HCT116 p53-/- cells assessed as decrease in BRD4 protein degradation at 5 to 10 uM for 24 hrs by Western blot analysis. To be noted: HCT-116, dose 5-10 µM. Put shortly: as §2
The target is the same in test [12]. Description: PROTAC activity at BRD4/Cereblon in human LS174T-dbet1 resistant cells assessed as MYC mRNA level at 500 to 1000 nM for 24 hrs by RT-qPCR analysis. The note with it: dose 500-1000 nM. The essentials:
as §1

For test [13], the target named is T2, von Hippel-Lindau disease tumor suppressor/Bromodomain-containing protein 4 (Homo sapiens) (UniProt O60885+P40337). Nature of the test: PROTAC activity at BRD4/VHL E3 ligase in human Caco-2 cells assessed as decrease in BRD4 protein degradation at 5 to 10 uM for 24 hrs by Western blot analysis. To be noted: dose 5-10 µM. Put shortly: as §2
The target in test [14] is T2, von Hippel-Lindau disease tumor suppressor/Bromodomain-containing protein 4 (Homo sapiens). Description: PROTAC activity at BRD4/VHL E3 ligase in human HCT116 p53+/+ cells assessed as decrease in BRD4 protein degradation at 5 to 10 uM for 24 hrs by Western blot analysis. To be noted: HCT-116, dose 5-10 µM. The essentials: as §2
The target is the same in test [15]. Nature of the test: PROTAC activity at BRD4/VHL E3 ligase in human LS174T cells assessed as BRD4 mRNA level at 500 to 1000 nM for 24 hrs by RT-qPCR analysis. To be noted: dose 500-1000 nM. Put shortly:
(§3)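 LS174t cells were treated for 24 h, then total RNA was Trizol-extracted from 10^6 cells and integrity-checked. 0.7 µg RNA was reverse transcribed and SYBR-type qPCR run for 40 cycles (95 °C 15 s, 60 °C 60 s), with melt-curve control. MYC or BRD4 mRNA was normalised to PPIA and ACTB by the ΔΔCq method. Experiments were run at least three times; mean ± SD.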

Test [16] shares this target. Description: PROTAC activity at BRD4/VHL E3 ligase in human SW480 cells assessed as decrease in MYC protein expression at 5 to 10 uM for 24 hrs by Western blot analysis. The note with it: dose 5-10 µM. The essentials: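 Eight CRC lines, including LS174t (RPMI 1640) and SW480 (DMEM/HamsF12), all with 10% FCS, were treated with PROTAC at 5 and 10 µM. BRD4 and MYC proteins were detected by immunoblot (RIPA lysate, 15 µg, 10% gel, primary 1:1,000 overnight at 4 °C), with GAPDH/β-actin as loading control.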

For test [17] the target is unchanged. Nature of the test: PROTAC activity at BRD4/VHL E3 ligase in human LS174T cells assessed as decrease in MYC mRNA level at 100 to 1000 nM for 24 hrs by RT-qPCR analysis. The note with it: dose 100-1000 nM. The essentials:
as §3

For test [18] the target is unchanged. Nature of the test: PROTAC activity at BRD4/VHL E3 ligase in human HCT116 p53-/- cells assessed as decrease in BRD4 protein degradation at 5 to 10 uM for 24 hrs by Western blot analysis. To be noted: HCT-116, dose 5-10 µM. The essentials:
as §2

For test [19] the target is unchanged. Nature of the test: PROTAC activity at BRD4/VHL E3 ligase in human fibroblast cells assessed as decrease in BRD4 protein degradation at 100 to 250 nM for 24 hrs by Western blot analysis. To be noted: dose 100-250 nM. The essentials:
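Normal human dermal fibroblasts in 10% FCS medium were treated with 100 or 250 nM PROTAC. BRD4 and MYC protein were assessed by western blot (15 µg RIPA lysate, 10% SDS-PAGE, primary 1:1,000 overnight at 4 °C), with GAPDH/β-actin as loading control.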

Test [20] has the same target. Description: PROTAC activity at BRD4/VHL E3 ligase in human COLO 320 cells assessed as decrease in MYC protein expression at 5 to 10 uM for 24 hrs by Western blot analysis. The note with it: dose 5-10 µM. Put shortly:
as §2

Activity calls are given as the source filed them. The calls are words filed in the database; no cut-off is given here.

T2 sequence (P40337 whole entry, looked up, other chains not shown): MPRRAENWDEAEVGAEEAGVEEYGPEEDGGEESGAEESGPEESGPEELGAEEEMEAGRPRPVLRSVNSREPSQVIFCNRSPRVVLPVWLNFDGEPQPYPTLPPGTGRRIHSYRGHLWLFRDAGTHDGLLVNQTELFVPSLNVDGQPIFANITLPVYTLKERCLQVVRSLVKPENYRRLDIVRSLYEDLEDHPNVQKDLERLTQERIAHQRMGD
T1 sequence (Q96SW2 whole entry, looked up, other chains not shown): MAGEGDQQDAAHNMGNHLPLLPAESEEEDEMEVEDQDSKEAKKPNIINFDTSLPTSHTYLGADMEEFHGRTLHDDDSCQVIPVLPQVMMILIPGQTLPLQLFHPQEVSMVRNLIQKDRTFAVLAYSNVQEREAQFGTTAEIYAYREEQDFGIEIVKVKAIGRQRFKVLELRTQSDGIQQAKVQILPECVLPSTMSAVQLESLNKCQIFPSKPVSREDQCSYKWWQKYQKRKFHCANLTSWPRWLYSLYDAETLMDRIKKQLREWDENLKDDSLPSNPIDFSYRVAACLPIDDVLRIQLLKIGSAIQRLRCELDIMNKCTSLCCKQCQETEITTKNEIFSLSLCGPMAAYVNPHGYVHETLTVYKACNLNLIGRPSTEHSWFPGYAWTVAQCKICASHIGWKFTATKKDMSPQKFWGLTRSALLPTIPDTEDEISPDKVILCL

`Cc1sc2c(c1C)C(c1ccc(Cl)cc1)=N[C@@H](CC(=O)NCCCCNC(=O)COc1cccc3c1C(=O)N(C1CCC(=O)NC1=O)C3=O)c1nnc(C)n1-2` (stereo not given in full): the result in [1], in [2], in test [4], in test [5], in test [10] and in test [11] was Active. For the same molecule, the outcome in [3], in [6], in test [7], in test [8], in [9] and in [12] was inactive.

In the case of `Cc1ncsc1-c1ccc(CNC(=O)[C@@H]2C[C@@H](O)CN2C(=O)[C@@H](NC(=O)COCCOCCOCCNC(=O)C[C@@H]2N=C(c3ccc(Cl)cc3)c3c(sc(C)c3C)-n3c(C)nnc32)C(C)(C)C)cc1`, the outcome in [13], in test [14], in [16], in test [17], in [18] and in [19] was Active. Moreover, the outcome in test [20] was Active. Moreover, the outcome in [15] was inactive.
